What was measured:
[1] = target: T1, Interstitial collagenase (Homo sapiens, UniProt P03956); test: In vitro selective inhibition against matrix metalloprotease-1 (MMP-1) using a fluorimetric assay
T1 sequence (P03956 whole entry): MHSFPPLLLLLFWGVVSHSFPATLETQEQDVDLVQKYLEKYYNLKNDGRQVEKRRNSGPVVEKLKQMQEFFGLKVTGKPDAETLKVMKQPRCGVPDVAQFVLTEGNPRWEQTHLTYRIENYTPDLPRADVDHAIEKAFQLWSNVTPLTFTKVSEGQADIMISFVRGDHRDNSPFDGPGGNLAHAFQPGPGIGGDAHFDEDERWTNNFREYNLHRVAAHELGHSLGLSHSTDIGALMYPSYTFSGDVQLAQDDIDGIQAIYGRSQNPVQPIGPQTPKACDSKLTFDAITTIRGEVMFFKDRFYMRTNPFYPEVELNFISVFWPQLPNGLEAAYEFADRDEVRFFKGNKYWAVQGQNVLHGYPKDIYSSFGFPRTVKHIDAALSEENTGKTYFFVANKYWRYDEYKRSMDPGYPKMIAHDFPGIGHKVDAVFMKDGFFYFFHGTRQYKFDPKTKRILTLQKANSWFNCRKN

[2] = target: 72 kDa type IV collagenase (Homo sapiens, UniProt P08253); test: In vitro selective inhibition against matrix metalloprotease-2 (MMP-2) using fluorimetric assay
72 kDa type IV collagenase, sequence (P08253 whole entry): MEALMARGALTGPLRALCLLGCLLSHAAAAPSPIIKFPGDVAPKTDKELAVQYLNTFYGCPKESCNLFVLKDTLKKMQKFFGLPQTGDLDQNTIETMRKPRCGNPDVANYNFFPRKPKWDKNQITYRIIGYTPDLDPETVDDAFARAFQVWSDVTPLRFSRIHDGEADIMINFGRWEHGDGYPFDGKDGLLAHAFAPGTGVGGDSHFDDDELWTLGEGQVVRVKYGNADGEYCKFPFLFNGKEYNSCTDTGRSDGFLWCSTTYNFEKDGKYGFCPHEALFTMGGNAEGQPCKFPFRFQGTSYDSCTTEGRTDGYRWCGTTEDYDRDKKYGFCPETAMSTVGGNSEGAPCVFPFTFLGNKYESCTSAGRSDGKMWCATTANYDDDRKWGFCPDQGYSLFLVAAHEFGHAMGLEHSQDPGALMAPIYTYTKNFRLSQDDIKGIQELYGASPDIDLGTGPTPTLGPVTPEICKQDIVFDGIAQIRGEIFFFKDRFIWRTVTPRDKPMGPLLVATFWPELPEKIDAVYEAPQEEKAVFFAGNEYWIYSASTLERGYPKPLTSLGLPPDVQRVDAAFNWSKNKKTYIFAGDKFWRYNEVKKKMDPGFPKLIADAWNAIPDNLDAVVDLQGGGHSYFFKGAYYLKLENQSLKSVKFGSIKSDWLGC

[3] = target: Matrix metalloproteinase-9 (Homo sapiens, UniProt P14780); test: In vitro selective inhibition against Matrix metalloprotease-9 (MMP-9) using fluorimetric assay
Matrix metalloproteinase-9, sequence (P14780 whole entry): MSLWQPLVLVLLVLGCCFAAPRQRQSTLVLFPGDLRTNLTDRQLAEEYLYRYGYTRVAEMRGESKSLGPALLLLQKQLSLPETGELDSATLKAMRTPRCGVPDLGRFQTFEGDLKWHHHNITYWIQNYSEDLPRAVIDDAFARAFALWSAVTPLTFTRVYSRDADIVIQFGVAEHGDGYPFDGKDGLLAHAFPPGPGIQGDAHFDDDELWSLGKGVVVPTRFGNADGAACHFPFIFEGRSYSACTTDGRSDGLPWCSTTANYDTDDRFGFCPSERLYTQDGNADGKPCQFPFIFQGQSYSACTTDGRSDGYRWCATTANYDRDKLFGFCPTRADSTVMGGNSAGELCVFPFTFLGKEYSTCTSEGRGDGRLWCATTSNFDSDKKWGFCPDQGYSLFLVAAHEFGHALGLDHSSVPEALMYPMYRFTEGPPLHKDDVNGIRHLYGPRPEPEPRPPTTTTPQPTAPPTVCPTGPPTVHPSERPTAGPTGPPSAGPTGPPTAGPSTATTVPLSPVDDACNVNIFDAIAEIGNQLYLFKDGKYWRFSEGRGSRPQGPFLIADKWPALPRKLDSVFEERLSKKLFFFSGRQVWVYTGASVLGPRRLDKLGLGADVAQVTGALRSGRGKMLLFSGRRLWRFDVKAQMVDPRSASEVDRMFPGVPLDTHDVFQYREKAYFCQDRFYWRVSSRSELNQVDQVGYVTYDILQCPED

[4] = tested on: THP-1; test: Selective inhibition of the cellular TNF alpha release from LPS-stimulated THP-1 cells; type: functional, cell-based; settings: Homo sapiens
[5] = AUC in monkey; type: ADME; parameters: concentration or dose not given beside the values; settings: simiiformes, plasma
[6] = Half life measured as t1/2 in hours after iv administration in cynomolgus monkey; type: ADME, organism-based, Macaca fascicularis; settings: in vivo
[7] = Area under the curve (AUC) after 3 mg/kg peroral administration in cynomolgus monkey; type: ADME, organism-based, Macaca fascicularis; parameters: dose 3 mg/kg, route oral; settings: in vivo, po
Summary of the method: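 Single oral dose of 3 mpk in cynomolgus monkeys, two animals per compound. Oral exposure is reported as AUC in μM·h.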

[8] = target: T2, Matrilysin (Homo sapiens, UniProt P09237); test: Inhibition of Matrix metalloprotease-7 (MMP-7) in fluorimetric assay
T2 sequence (P09237 whole entry): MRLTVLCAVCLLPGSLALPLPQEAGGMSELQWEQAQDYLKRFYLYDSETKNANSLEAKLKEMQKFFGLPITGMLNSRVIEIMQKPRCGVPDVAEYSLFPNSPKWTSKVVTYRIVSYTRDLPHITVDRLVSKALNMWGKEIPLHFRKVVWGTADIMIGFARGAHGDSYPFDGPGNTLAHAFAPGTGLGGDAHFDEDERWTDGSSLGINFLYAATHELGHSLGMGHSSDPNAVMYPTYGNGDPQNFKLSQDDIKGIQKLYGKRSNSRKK

[9] = target: Neutrophil collagenase (Homo sapiens, UniProt P22894); test: Inhibition of Matrix metalloprotease-8 (MMP-8) in fluorimetric assay
Neutrophil collagenase, sequence (P22894 whole entry): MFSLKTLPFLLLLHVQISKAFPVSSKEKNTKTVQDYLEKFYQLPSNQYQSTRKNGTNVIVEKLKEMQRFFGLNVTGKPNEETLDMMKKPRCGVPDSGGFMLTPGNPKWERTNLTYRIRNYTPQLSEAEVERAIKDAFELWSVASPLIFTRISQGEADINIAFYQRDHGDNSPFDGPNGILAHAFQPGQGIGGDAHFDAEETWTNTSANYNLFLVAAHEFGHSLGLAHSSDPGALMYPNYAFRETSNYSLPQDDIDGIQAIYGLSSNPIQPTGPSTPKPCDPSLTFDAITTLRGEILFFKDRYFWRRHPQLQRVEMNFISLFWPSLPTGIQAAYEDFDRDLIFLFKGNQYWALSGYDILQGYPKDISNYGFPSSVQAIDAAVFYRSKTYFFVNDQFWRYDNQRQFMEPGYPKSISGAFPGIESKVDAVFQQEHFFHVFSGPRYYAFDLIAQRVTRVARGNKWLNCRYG

Structure (SMILES)	IC50 [1] [nM]	IC50 [2] [nM]	IC50 [3] [nM]	IC50 [4] [nM]	AUC [5] [µM·h]	half-life [6] [h]	AUC [7] [µM·h]	IC50 [8] [nM]	IC50 [9] [nM]
CN(CC(CS(=O)(=O)c1ccc(Oc2ccc(OC(F)(F)F)cc2)cc1)N(O)C=O)S(C)(=O)=O (configuration not stated)	2000	12	1.7						
CNC(=O)[C@@H](NC(=O)[C@H](CC(C)C)[C@H](O)C(=O)NO)C(C)(C)C				2100					
CS(=O)(=O)N1CCC[C@H]1[C@@H](CS(=O)(=O)c1ccc(Oc2ccc(OC(F)(F)F)cc2)cc1)N(O)C=O	8000	1.9	2		24				
C[C@@H]1OC(C)(C)OC1[C@@H](CS(=O)(=O)c1ccc(Oc2ccc(OC(F)(F)F)cc2)cc1)N(O)C=O (some centres not stated)	> 50000	1.9	1.1		21	19.5			
O=CN(O)C(CS(=O)(=O)c1ccc(Oc2ccc(OC(F)(F)F)cc2)cc1)C1CCC2(CC1)OCCO2 (configuration not stated)	> 50000	0.42	2				28		
CC1(C)OCC(C[C@@H](CS(=O)(=O)c2ccc(Oc3ccc(OC(F)(F)F)cc3)cc2)N(O)C=O)O1 (some centres not stated)	> 50000	1.5	5.5		2				
O=CN(O)C(CCC(=O)N1CCOCC1)CS(=O)(=O)c1ccc(Oc2ccc(OC(F)(F)F)cc2)cc1 (configuration not stated)	> 50000	2.6	2			8.6			
Cn1ccc(=O)n(CC(CS(=O)(=O)c2ccc(Oc3ccc(OC(F)(F)F)cc3)cc2)N(O)C=O)c1=O (configuration not stated)	9900	0.91	1.4		11				
O=CN(O)C(CO)CS(=O)(=O)c1ccc(Oc2ccc(OC(F)(F)F)cc2)cc1 (configuration not stated)		0.35	0.26			1			
O=CN(O)C(CS(=O)(=O)c1ccc(Oc2ccc(OC(F)(F)F)cc2)cc1)c1ccccc1 (configuration not stated)	> 50000	7.4	4.1						
CC1(C)NC(=O)N(CC(CS(=O)(=O)c2ccc(-c3ccc(C#N)cc3)cc2)N(O)C=O)C1=O (configuration not stated)	36	0.34	4.1			1.1			
CC1(C)NC(=O)N(CC(CS(=O)(=O)c2ccc(Oc3ccc(OC(F)(F)F)cc3)cc2)N(O)C=O)C1=O (configuration not stated)	820	1.3	2		8				
O=CN(O)C(COCCO)CS(=O)(=O)c1ccc(Oc2ccc(OC(F)(F)F)cc2)cc1 (configuration not stated)	> 50000	0.44	0.3						
CN(C)S(=O)(=O)CC(CS(=O)(=O)c1ccc(Oc2ccc(OC(F)(F)F)cc2)cc1)N(O)C=O (configuration not stated)	6600	0.098	7.2		4				
CC1(C)NC(=O)N(CC(CS(=O)(=O)c2ccc(Oc3ccc(C#N)cc3)cc2)N(O)C=O)C1=O (configuration not stated)	990	0.93	3.9		1				
CN1C(=O)N(CC(CS(=O)(=O)c2ccc(Oc3ccc(C#N)cc3)cc2)N(O)C=O)C(=O)C1(C)C (configuration not stated)	2500	1.4	1.8						
COCC(CS(=O)(=O)c1ccc(Oc2ccc(OC(F)(F)F)cc2)cc1)N(O)C=O (configuration not stated)	> 50000	2.4	0.9						
O=CN(O)C(CS(=O)(=O)c1ccc(Oc2ccc(OC(F)(F)F)cc2)cc1)c1ccccn1 (configuration not stated)	> 50000	1.7	2.2		1				
O=CN(O)C(CSc1cccs1)CS(=O)(=O)c1ccc(Oc2ccc(OC(F)(F)F)cc2)cc1 (configuration not stated)	6700	3.6	9.7						
O=CN(O)C(CS(=O)(=O)c1ccc(Oc2ccc(OC(F)(F)F)cc2)cc1)c1ccc(C(F)(F)F)cc1 (configuration not stated)	> 50000	62	37						
Cn1c(C(CS(=O)(=O)c2ccc(Oc3ccc(OC(F)(F)F)cc3)cc2)N(O)C=O)cc2ccccc21 (configuration not stated)	> 50000	9.5	12						
O=CN(O)C(CS(=O)(=O)c1ccc(Oc2ccc(OC(F)(F)F)cc2)cc1)C1CCCO1 (configuration not stated)	> 50000	0.61	0.32		26				

Structure (SMILES)	IC50 [1] [nM]	IC50 [2] [nM]	IC50 [3] [nM]	IC50 [4] [nM]	AUC [5] [µM·h]	half-life [6] [h]	AUC [7] [µM·h]	IC50 [8] [nM]	IC50 [9] [nM]
CN1C(=O)N(CC(CS(=O)(=O)c2ccc(Oc3ccc(Cl)cc3)cc2)N(O)C=O)C(=O)C1(C)C (configuration not stated)	280	0.72	1.4		13	11.7			
CC1(C)NC(=O)N(CC(CS(=O)(=O)c2ccc(-c3ccc(C(F)(F)F)cc3)cc2)N(O)C=O)C1=O (configuration not stated)		0.45	10		4	3.4			
O=CN(O)C(CS(=O)(=O)c1ccc(Oc2ccc(OC(F)(F)F)cc2)cc1)[C@H](O)CO (some centres not stated)	> 50000	0.36	0.092		3				
O=CN(O)C(CCN1CCOCC1)CS(=O)(=O)c1ccc(Oc2ccc(OC(F)(F)F)cc2)cc1 (configuration not stated)	> 50000	0.57	1.7		10	1.4			
CC1(C)NC(=O)N(CC(CS(=O)(=O)c2ccc(Oc3ccc(Cl)cc3)cc2)N(O)C=O)C1=O (configuration not stated)	90	0.32	0.96		17	5.6			
CCC1(CC)OCC([C@@H](CS(=O)(=O)c2ccc(Oc3ccc(OC(F)(F)F)cc3)cc2)N(O)C=O)O1 (some centres not stated)	8300	20	1.1		5				
CC1(C)NC(=O)N(CC(CS(=O)(=O)c2ccc(-c3cccc(CC#N)c3)cc2)N(O)C=O)C1=O (configuration not stated)	78	0.35	0.91			0.5			
O=CN(O)C(CS(=O)(=O)c1ccc(Oc2ccc(OC(F)(F)F)cc2)cc1)CS(=O)(=O)N1CCOCC1 (configuration not stated)	2500	0.39	0.86		3				
CN(C)CC(CS(=O)(=O)c1ccc(Oc2ccc(OC(F)(F)F)cc2)cc1)N(O)C=O (configuration not stated)	5200	1.3	0.9		3	2.2			
CCCCOc1ccc(-c2ccc(S(=O)(=O)CC(CN3C(=O)NC(C)(C)C3=O)N(O)C=O)cc2)cc1 (configuration not stated)	240	2.4	6.2						
CC1(C)NC(=O)N(CC(CS(=O)(=O)c2ccc(-c3ccc(OC(F)(F)F)cc3)cc2)N(O)C=O)C1=O (configuration not stated)	82	0.86	0.34		5				
CSc1ccc(-c2ccc(S(=O)(=O)CC(CN3C(=O)NC(C)(C)C3=O)N(O)C=O)cc2)cc1 (configuration not stated)	2.9	0.67	1.1						
O=CN(O)C(CS(=O)(=O)c1ccc(Oc2ccc(OC(F)(F)F)cc2)cc1)C(CO)CO (configuration not stated)	> 50000	2.8	0.49		8	1.9			
CN1C(=O)N(CC(CS(=O)(=O)c2ccc(Oc3ccc(OC(F)(F)F)cc3)cc2)N(O)C=O)C(=O)C1(C)C (configuration not stated)	> 50000	1.8			1	0.7			
CS(=O)(=O)N1CCN(CCC(CS(=O)(=O)c2ccc(Oc3ccc(OC(F)(F)F)cc3)cc2)N(O)C=O)CC1 (configuration not stated)	> 50000	0.33	0.79		41				
O=CN(O)C(CCc1ccc(C(=O)O)cc1)CS(=O)(=O)c1ccc(Oc2ccc(OC(F)(F)F)cc2)cc1 (configuration not stated)	> 50000	0.53	0.53		16				
COC(=O)c1ccc(CCC(CS(=O)(=O)c2ccc(Oc3ccc(OC(F)(F)F)cc3)cc2)N(O)C=O)cc1 (configuration not stated)	> 50000	34	0.98						
CC1(C)OC[C@@H]([C@@H](CS(=O)(=O)c2ccc(Oc3ccc(OC(F)(F)F)cc3)cc2)N(O)C=O)O1 (stereo in doubt; 19v)	> 50000	6.3	2.3						
CC1(C)OC[C@H]([C@@H](CS(=O)(=O)c2ccc(Oc3ccc(OC(F)(F)F)cc3)cc2)N(O)C=O)O1 (stereo in doubt; 19w)	> 50000	25	1.4						
CC1(C)OC[C@@H]([C@@H](CS(=O)(=O)c2ccc(Oc3ccc(OC(F)(F)F)cc3)cc2)N(O)C=O)O1 (stereo in doubt; 19x)	> 50000	260	480						
CC1(C)SCCN(S(=O)(=O)c2ccc(Oc3ccncc3)cc2)[C@H]1C(=O)NO [PRINOMASTAT]				8600				72	0.54
O=C(C[C@H](CSc1ccccc1)C(=O)O)c1ccc(-c2ccc(Cl)cc2)cc1 [TANOMASTAT]	> 5000	11	301						
